Each block holds one compound with its values, some of them ahead of it.
Columns and labels:
[1] = biological target: T1, Potassium-transporting ATPase (Rattus norvegicus) (UniProt P09626+P18598); test: Inhibition of pentagastrin stimulated gastric acid secretion in anesthetized rat at 10 uM/kg; type: functional; conditions: Stomach; 10 umol/kg
How it was run: (§1)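 Anaesthetized rat with lumen-perfused stomach; acid secretion induced by pentagastrin; compound given intravenously; inhibition of acid output recorded.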

[2] = biological target: Potassium-transporting ATPase (Sus scrofa, UniProt P19156); test: Inhibition of K+ stimulated gastric ATPase activity; type: tissue-based, Stomach
How it was run: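 K+-stimulated ATPase activity measured in a lyophilized gastric vesicle preparation at pH 7; enzyme concentration estimated at around 2 nM from 32P-ATP binding.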

[3] = biological target: T1, Potassium-transporting ATPase (Rattus norvegicus); test: Inhibition of pentagastrin stimulated gastric acid secretion in anesthetized rat 10 uM/kg, on iv administration of the compound.; type: functional, organism-based; conditions: Stomach; how it was run: as §1
[4] = system: Canis familiaris; test: % inhibition of Histamine-stimulated gastric acid secretion in Heidenhain pouch dog 1 uM/kg, on iv administration of the compound.; type: functional, Canis lupus familiaris, Stomach
[5] = system: Canis familiaris; test: % inhibition of Histamine-stimulated gastric acid secretion in Heidenhain pouch dog 4 uM/kg, on peroral administration of the compound.; type: functional, Canis lupus familiaris, Stomach
How it was run: (§2)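 Heidenhain pouch dogs with histamine-stimulated acid secretion; compound given orally as a dry powder in a hard gelatin capsule; inhibition of acid secretion measured.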

[6] = system: Canis familiaris; test: % inhibition of Histamine-stimulated gastric acid secretion in Heidenhain pouch dog at 4 uM/kg, on peroral administration of the compound.; type: functional, Canis lupus familiaris, Stomach; how it was run: as §2
[7] = system: Canis familiaris; test: % inhibition of Histamine-stimulated gastric acid secretion in Heidenhain pouch dog at1uM/kg, on iv administration of the compound.; type: functional, Canis lupus familiaris, Stomach
[8] = system: Rattus norvegicus; test: Inhibition of pentagastrin stimulated gastric acid secretion in anesthetized rat on iv administration of the compound.; type: functional; conditions: Stomach; how it was run: as §1
[9] = system: Canis familiaris; test: % inhibition of Histamine-stimulated gastric acid secretion in Heidenhain pouch dog at 1 uM/kg; type: functional, Canis lupus familiaris, Stomach
[10] = system: Canis familiaris; test: % inhibition of Histamine-stimulated gastric acid secretion in Heidenhain pouch dog at 4 uM/kg; type: functional, Canis lupus familiaris, Stomach
[11] = system: Rattus norvegicus; test: Inhibition of pentagastrin stimulated gastric acid secretion in anesthetized rat on 10 uM/kg, iv administration of the compound.; type: functional, Stomach; how it was run: as §1
[12] = system: Rattus norvegicus; test: Inhibition of pentagastrin stimulated gastric acid secretion in anesthetized rat at 10 uM/kg, on iv administration of the compound.; type: functional, Stomach; how it was run: as §1
[13] = biological target: Potassium-transporting ATPase (Sus scrofa) (UniProt P18434+P19156); test: Inhibition of K+ stimulated gastric ATPase activity at 100 uM[…]; type: tissue-based; conditions: Stomach
[14] = system: Canis familiaris; test: % inhibition of Histamine-stimulated gastric acid secretion in Heidenhain pouch dog at 1 uM/kg, on peroral administration of the compound.; type: functional, Canis lupus familiaris, Stomach; conditions: in the assay text read “on iv administration” for “on peroral administration”

Potassium-transporting ATPase, sequence (P18434 whole entry): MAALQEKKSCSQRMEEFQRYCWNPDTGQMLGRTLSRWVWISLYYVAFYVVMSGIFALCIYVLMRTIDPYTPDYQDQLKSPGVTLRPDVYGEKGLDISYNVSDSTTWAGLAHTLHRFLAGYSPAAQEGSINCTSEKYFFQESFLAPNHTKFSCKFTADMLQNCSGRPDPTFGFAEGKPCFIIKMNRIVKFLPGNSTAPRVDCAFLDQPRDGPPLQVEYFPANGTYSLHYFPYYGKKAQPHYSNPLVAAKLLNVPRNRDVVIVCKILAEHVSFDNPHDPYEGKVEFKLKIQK
Potassium-transporting ATPase, sequence (P19156 whole entry): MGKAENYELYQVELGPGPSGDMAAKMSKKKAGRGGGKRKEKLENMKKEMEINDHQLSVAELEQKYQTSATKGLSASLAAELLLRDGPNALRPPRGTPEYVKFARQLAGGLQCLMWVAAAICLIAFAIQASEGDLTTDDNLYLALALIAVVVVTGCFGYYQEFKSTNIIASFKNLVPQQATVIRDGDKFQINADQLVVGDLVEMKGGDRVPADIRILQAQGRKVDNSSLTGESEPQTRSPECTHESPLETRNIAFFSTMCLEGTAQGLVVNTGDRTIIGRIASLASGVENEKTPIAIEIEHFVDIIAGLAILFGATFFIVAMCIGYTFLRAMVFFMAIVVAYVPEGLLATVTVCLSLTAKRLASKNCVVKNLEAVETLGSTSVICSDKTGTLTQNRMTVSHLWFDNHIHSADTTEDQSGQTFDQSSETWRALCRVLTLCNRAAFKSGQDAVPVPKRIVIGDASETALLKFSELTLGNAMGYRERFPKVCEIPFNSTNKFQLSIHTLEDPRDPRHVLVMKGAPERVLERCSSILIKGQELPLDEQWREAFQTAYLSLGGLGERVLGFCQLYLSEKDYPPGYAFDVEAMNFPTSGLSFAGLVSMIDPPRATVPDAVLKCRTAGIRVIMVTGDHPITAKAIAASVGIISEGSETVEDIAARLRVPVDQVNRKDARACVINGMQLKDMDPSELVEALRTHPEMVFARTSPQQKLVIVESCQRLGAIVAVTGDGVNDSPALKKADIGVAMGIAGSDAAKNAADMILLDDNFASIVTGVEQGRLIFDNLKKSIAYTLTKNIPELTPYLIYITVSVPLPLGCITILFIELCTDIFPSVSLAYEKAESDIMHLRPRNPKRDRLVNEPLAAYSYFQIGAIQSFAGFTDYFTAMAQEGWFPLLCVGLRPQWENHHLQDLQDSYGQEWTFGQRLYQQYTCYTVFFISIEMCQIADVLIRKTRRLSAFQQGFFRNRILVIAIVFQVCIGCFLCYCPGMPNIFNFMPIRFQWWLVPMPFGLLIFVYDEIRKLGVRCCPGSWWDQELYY

inhibition [1]: 90%
IC50 [2]: 46 nM
SMILES: Cc1ccccc1Nc1nc(N(C)c2ccccc2C)c2ccccc2n1

inhibition [1]: 17%
IC50 [2]: 2260 nM
SMILES: Cc1ccccc1Nc1nc(N2CCCC2)nc2ccccc12

inhibition [1]: 48%
IC50 [2]: 240 nM
SMILES: Cc1ccccc1Nc1nc(N)nc2c(C)cccc12

inhibition [3]: 93%
IC50 [2]: 35 nM
SMILES: Cc1ccccc1Nc1nc(N(C)c2ccccc2)c2cccc(OCCO)c2n1
Inhibition [4]: 73%
Inhibition [5]: 8%

IC50 [2]: 67 nM
SMILES: CN(c1ccccc1)c1nc(N(C)c2ccccc2)c2ccccc2n1
Inhibition [6]: 2%
Inhibition [7]: 73%
ED50 [8]: 2.81 µmol/kg

IC50 [2]: 170 nM
SMILES: Cc1cc(F)ccc1Nc1nc(N(C)c2ccccc2)c2cccc(O)c2n1

IC50 [2]: 2500 nM
SMILES: COc1cccc2c(Nc3ccccc3C)nc(Nc3ccccc3C)nc12

IC50 [2]: 95 nM
SMILES: COc1cccc2c(N(C)c3ccccc3C)nc(Nc3ccc(F)cc3C)nc12

inhibition [3]: 23%
IC50 [2]: 1070 nM
SMILES: Cc1cc(O)ccc1Nc1nc(N(C)c2ccccc2)c2ccccc2n1

IC50 [2]: 74 nM
SMILES: COc1cccc2c(N(C)c3ccccc3)nc(N(C)c3ccccc3)nc12

IC50 [2]: 1320 nM
SMILES: Cc1ccccc1Nc1nc(N)nc2ccccc12
ED50 [8]: 48 µmol/kg

IC50 [2]: 510 nM
SMILES: Cc1ccccc1Nc1nc(NCc2ccccc2)nc2ccccc12

inhibition [1]: 13%
IC50 [2]: 1200 nM
SMILES: COc1cccc2c(N(C)c3ccccc3)nc(N)nc12

IC50 [2]: 940 nM
SMILES: Cc1ccccc1Nc1nc(Nc2ccccc2)c2ccccc2n1

inhibition [3]: 49%
IC50 [2]: 21 nM
SMILES: Cc1ccccc1Nc1nc(N(C)c2ccccc2)c2cccc(OCCCN(C)C)c2n1
Inhibition [4]: 18%
Inhibition [5]: 25%

inhibition [3]: 68%
IC50 [2]: 36 nM
SMILES: Cc1cc(F)ccc1Nc1nc(N(C)c2ccccc2)c2cccc(OCCCN(C)C)c2n1
Inhibition [5]: 0%

IC50 [2]: 42 nM
SMILES: COc1cccc2c(N(C)c3ccccc3)nc(Nc3ccccc3C)nc12
Inhibition [9]: 79%
Inhibition [10]: 44%
ED50 [8]: 1.39 µmol/kg

IC50 [2]: 3200 nM
SMILES: COc1cccc2c(Nc3ccccc3C)nc(NCCc3ccccc3)nc12

inhibition [1]: 79%
IC50 [2]: 22 nM
SMILES: Cc1ccccc1Nc1nc(N(C)c2ccccc2)c2ccccc2n1
Inhibition [6]: 0%
Inhibition [7]: 74%

inhibition [3]: 5%
IC50 [2]: 370 nM
SMILES: Cc1cc(F)ccc1Nc1nc(N(C)c2ccccc2)c2cc(OCCCN3CCOCC3)ccc2n1

IC50 [2]: 250 nM
SMILES: COc1ccc2nc(Nc3ccc(F)cc3C)nc(N(C)c3ccccc3)c2c1
Inhibition [11]: 27%

IC50 [2]: 130 nM
SMILES: CCOC(=O)COc1cccc2c(N(C)c3ccccc3)nc(Nc3ccc(F)cc3C)nc12
Inhibition [11]: 39%

IC50 [2]: 120 nM
SMILES: Cc1ccccc1Nc1nc(N(C)c2ccc(F)cc2)c2ccccc2n1
Inhibition [12]: 62%

inhibition [13]: 27%
SMILES: Cc1ccccc1Nc1nc(Nc2ccccc2C)c2ccsc2n1

inhibition [1]: 33%
IC50 [2]: 3800 nM
SMILES: COc1cccc2c(Nc3ccccc3C)nc(NCc3nccs3)nc12

inhibition [1]: 27%
IC50 [2]: 2000 nM
SMILES: Cc1ccccc1Nc1nc(N(C)c2ccccc2C)nc2ccccc12

inhibition [1]: 37%
IC50 [2]: 16000 nM
SMILES: COc1cccc2c(Nc3ccccc3C)nc(N(C)C)nc12

inhibition [1]: 31%
IC50 [2]: 30000 nM
SMILES: COc1cccc2c(Nc3ccccc3C)nc(N3CCCC3)nc12

IC50 [2]: 18 nM
SMILES: Cc1cc(F)ccc1Nc1nc(N(C)c2ccccc2)c2cc(O)ccc2n1
Inhibition [4]: 97%
Inhibition [5]: 0%
ED50 [8]: 1.5 µmol/kg

IC50 [2]: 34 nM
SMILES: Cc1cc(F)ccc1Nc1nc(N(C)c2ccccc2)c2sccc2n1
Inhibition [12]: 49%

IC50 [2]: 28 nM
SMILES: COc1ccc(N(C)c2nc(Nc3ccccc3C)[n+](C)c3ccccc23)cc1

inhibition [1]: 17%
IC50 [2]: 3300 nM
SMILES: CN(c1ccccc1)c1nc(N)nc2ccccc12

IC50 [2]: 19 nM
SMILES: Cc1ccccc1Nc1nc(N(C)c2ccccc2)c2sccc2n1
Inhibition [6]: 12%
Inhibition [12]: 50%
Inhibition [14]: 84%

IC50 [2]: 65 nM
SMILES: CN(c1ccccc1)c1nc(Nc2ccccc2)nc2ccccc12
ED50 [8]: 2.35 µmol/kg

inhibition [3]: 93%
IC50 [2]: 100 nM
SMILES: COc1cccc2c(N(C)c3ccccc3C)nc(Nc3ccccc3C)nc12
